Diaphorase act: counter-screen for diaphorase-based assays: diaphorase activators and chemical reducers. Diaphorase/resazurin coupled assay, resorufin fluorescence, 16 min; active compounds read high; 1 = vehicle wells, 0 = NADH-free wells. activation factor at 20 µM. 190,000 compounds, 0.005% hits. AID 1229;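 active = diaphorase activity raised at least twofold by the compound at 20 µM; inactive = activation factor below 2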
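test system = bacterial diaphorase enzyme (C. kluyveri) | quantity = enzyme 0.07 U/mL final | reagent = NADH substrate 0.114 mM plus resazurin dye 0.1 mM, final | incubation = 16 min enzyme reaction, ambient temperature | buffer or medium = HEPES pH 7.4 buffer with MgCl2 and Tween 20 | signal = fluorescence of resorufin, 544 nm excitation, 590 nm emission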
Lmaj promast: inhibitors of Leishmania major promastigote growth; AID 1063; Leishmania major promastigotes, resazurin fluorescence viability; 200,000 compounds, 9% hits; inhibition, % at 10 µM; in the data active = inhibition above about 50%;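 also: promastigotes grown with compound for 44 hours at 28 °C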
WT yeast gro inh: growth inhibition of WT yeast, mitochondrial fusion screen; AID 1362; mitochondrial fusion phenotypic screen, WT strain; inhibition, % at 10 µM; 190,000 compounds, 2.1% hits; in the data active = inhibition above about 58%; tested in S. cerevisiae
Diaph inh CS: counter-screen for diaphorase-based assays: diaphorase inhibitors and chemical oxidizers; diaphorase resazurin-to-resorufin fluorescence, NADH, 16 min; bacterial (C. kluyveri) enzyme, not human; inhibition, % at 20 µM; 190,000 compounds, 0.69% hits;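 active = primary screen inhibition at 20 µM above a set limit, cut at about 50% in these data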;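 also: plate controls were DMSO with full reaction for no effect and wells lacking NADH for full effect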
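Test system: bacterial diaphorase enzyme (C. kluyveri); Quantity: 0.14 U/mL diaphorase, enzyme working solution; Times: reaction incubation of 16 min at room temperature; Measured by: fluorescence of resorufin formed from resazurin, Ex 544/Em 590 nm; Benchmarks: positive control minus NADH, DMSO neutral control.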
KCC2 mod: KCC2 (human) Cl- transport modulation. Q9H2X9. KCC2 cells, thallium flux FluoZin-2 fluorescence. B-score of Tl+ flux slope (higher = more flux/activation; lower = inhibition) at 10 µM. 190,000 compounds, 2.2% hits. AID 1456;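 active = thallium flux slope and its plate-corrected score both differing from the plate sample mean at a set confidence after two filtering rounds, in either direction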;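 also: slope of fluorescence scaled to starting intensity during 10 to 20 s after thallium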
ROMK mod: human ROMK K+ channel modulation, primary screen | 130,000 compounds, 2% hits | B-score at 10 µM | Tet-inducible ROMK, thallium flux fluorescence; actives lie on both sides;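 active = signal ratio slope over the read window, or its plate-corrected B-score, at least 3 SD from the plate mean, either direction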;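 also: B-score of the F/F0 ratio slope over 7 to 12 s after thallium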
Active calls of the source: *; x = no result shown. Sampled rows, rich in hits. Any-hit rate of the full collection: about 12%.

SMILES	Diaphorase act	Lmaj promast	WT yeast gro inh	Diaph inh CS	KCC2 mod	ROMK mod
COc1ccc(OC)c(S(=O)(=O)NC2CCN(Cc3ccccc3)CC2)c1	0.9	-2	2	11	-1.3	x
COc1ccc(-c2[nH]c(-c3ccc(C)cc3)nc2SCC(=O)Nc2nccs2)cc1	0.8	23	18	16	-0.14	x
Cc1cnc(C(=O)Nc2cccc3cccnc23)cn1	0.9	97*	-6	9	-0.54	x
O=[N+]([O-])c1cc(S(=O)(=O)N2CCCC2)ccc1NCCc1ccccc1	0.8	58*	-21	20	-0.9	-0.26
CC1Cc2ccccc2N1C(=O)CSc1nnnn1C (stereo not given)	0.9	-6	-4	12	-0.32	-0.75
Fc1ccc(NC(=S)NC23CN4CN(CN(C4)C2)C3)cc1	0.9	-3	-10	15	-0.23	-0.62
Cc1ccc(NCc2n[nH]c(=S)n2Cc2ccccc2)cc1Cl	0.7	3	67*	32	-0.73	x
O=S(=O)(Cc1ccc(Cl)cc1)Nc1ccc2c(c1)OCO2	0.9	-5	-2	15	x	-1.8*
S=C(NCc1ccc(Cl)cc1Cl)Nc1ccccc1	0.7	20	53	26	-0.33	-0.28
Cc1cc(O)c(C(C[N+](=O)[O-])c2ccc(Cl)cc2Cl)c(=O)o1 (stereo not given)	1	49	-23	4	x	0.55
COc1ccc2nc(N3CCOCC3)cc(C)c2c1	0.9	10	0	13	-0.3	x
CCOC(=O)c1c(NC(=O)C2C3CCC(O3)C2C(=O)O)sc(C)c1-c1ccc(C)cc1 (stereo not given)	0.5	-9	9	52*	x	x
COc1ccc(OC)c(C(=O)c2coc3ccc(OC(C)=O)cc23)c1	0.9	-6	-2	14	x	0.86
Cc1ccc(NC(=S)N(CCCN2CCOCC2)Cc2cccnc2)cc1C	0.9	64*	-10	9	-0.41	-0.3
CC1CCCN(CC(=O)Nc2ccc(S(=O)(=O)N3CCCCC3)cc2)C1 (stereo not given)	1	92*	1	2	0.26	x
O=C(NC1CCCCCC1)c1cccs1	1	-7	5	2	-0.0016	x
c1ccc2nc3c(cc2c1)CCCCCC3	0.9	10	-3	13	x	0.039
COc1ccc(CCNC(=O)c2ccc3c(=O)n(Cc4ccco4)c(=S)[nH]c3c2)cc1OC	0.5	-5	-6	51*	0.13	x
Cc1ccc(-c2cccc(CN3CCN(C4CCN(C(C)C)CC4)C(CCO)C3)c2)o1 (stereo not given)	1.2	52*	7	-17	-0.41	-1.9
O=C(COc1ccccc1O)NNc1ccccc1	1	74*	30	5	0.7	0.34
COc1ccc(S(=O)(=O)NCc2ccc(C(=O)NCc3cccnc3)cc2)cc1	1	-8	-11	2	0.43	0.056
CCc1ccc2c(c1)C(c1ccncc1)=NNC(c1ccccc1)=N2	1	55*	1	2	x	x
COc1ccc(CCNC(=O)c2ccc3nc(-c4ccco4)c(-c4ccco4)nc3c2)cc1OC	0.3	-4	-4	66*	-1.1	-0.12
CC(Sc1ccc2ccccc2c1)C(=O)NC(N)=O (stereo not given)	0.8	5	-11	20	0.54	x
COc1ccc(OC)c(C(=O)N2CCC(C(=O)c3ccc(F)cc3)CC2)c1	0.9	-1	-20	11	1.3	x
SMILES	Diaphorase act	Lmaj promast	WT yeast gro inh	Diaph inh CS	KCC2 mod	ROMK mod
CCOC(=O)c1c(-c2ccc(OC)cc2)csc1NC(=O)C1CCCO1 (stereo not given)	0.8	52*	19	20	-0.71	-1.3
CCOC(=O)c1c(OCC)[nH]c2c1cc(O)c1ccccc12	0.3	99*	59*	74*	-0.44	-1.6
Cc1c(C(=O)Oc2cccc3cccnc23)oc2ccccc12	0.8	98*	-5	22	-3.4	-0.072
CCOC(=O)C1=C(c2ccccc2)ON(C)C1c1ccccc1 (stereo not given)	0.9	8	-15	14	-0.65	0.82
Cc1ccc(CNCC(=O)Nc2ccc(C)cc2Br)cc1	0.9	-4	17	8	-1.8	-0.52
Nc1cccc(/C=C/c2ccncc2)c1	x	x	x	x	1.2	x
COc1cccc(OCCNC(=O)Nc2cc(F)c(F)cc2Cl)c1	0.8	-6	2	19	-1.6	-1.1
COCCn1cc(C(=O)N2CCC(C)CC2)c2c3ccccc3n(C)c2c1=O	0.9	-6	-4	10	x	x
O=C(N/N=C/c1cc([N+](=O)[O-])ccc1O)c1ccc2c(c1)OCCO2	1	98*	13	-1	-0.48	x
COCCN=c1scc(-c2cc(OC)ccc2OC)n1/N=C/c1c[nH]c2ccccc12	0.7	41	58*	26	-4.1	-0.073
Cc1ccc(CNc2ccc(N3C(=O)CCCC3=O)cc2[N+](=O)[O-])cc1	0.9	-4	11	9	0.33	0.29
O=C(CSc1nccn1-c1ncc(C(F)(F)F)cc1Cl)c1ccc(Cl)cc1	1.1	2	-2	-6	x	x
COC(=O)c1sc(NC(=O)/C=C/c2ccccc2Cl)nc1C	1.1	-3	2	-11	0.38	-0.47
CCOCCN1CCN(c2c(CC)c(C)nc3cc(-c4cc(OC)cc(OC)c4)nn23)CC1	1.1	72*	35	-5	-1.1	-2.1
Cc1ccc(-c2nc(NCCN3CCOCC3)c3ccccc3n2)cc1	0.9	81*	4	6	0.36	x
CCN(CC(=O)Nc1ccc([N+](=O)[O-])cc1OC)CC(=O)NC(C)(C)C	0.9	71*	11	9	0.023	-0.3
Cc1nn(Cc2c(Cl)cccc2Cl)c(C)c1NC(=O)c1cnn2c(C(F)F)cc(-c3ccccc3)nc12	0.8	67*	6	20	0.038	x
CNC(=S)Nc1ccc(Nc2ccccc2)cc1	0.9	0	-8	12	x	x
CCn1ncc([N+](=O)[O-])c1C(=O)Nc1cc(C)on1	0.8	92*	-6	17	-0.31	x
Cc1ccc(/C=C/C2=NN(Cc3ccccc3Cl)C(=O)CC2)cc1	0.7	-1	59*	26	0.31	0.092
Cc1nn(C(=O)CCCC(=O)n2nc(C)c(Cl)c2C)c(C)c1Cl	x	-9	x	x	0.028	x
CCCCn1c(NS(=O)(=O)c2ccccc2)c(S(=O)(=O)c2ccc(C)cc2)c2nc3ccccc3nc21	0.6	51*	12	35	-7.1*	x
Cc1cccc(NC(=O)C2=C(O)c3ccccc3N(C)S2(=O)=O)c1	0.9	-3	-18	10	-0.73	x
CC(C)CC(=O)NC(=S)Nc1ccccc1N1CCCC1	x	x	x	x	1.3	x
CCOc1ccc2[nH]c(=O)c(CN(CC3COCCO3)C(=O)c3ccc(C)cc3)cc2c1 (stereo not given)	0.9	93*	-20	7	-1.6	-0.048
CCOC(=O)c1c(-c2ccc(C)o2)csc1NC(=O)CN1CCN(CC)CC1	0.8	2	0	17	0.18	-1.9

High-throughput results as filed in PubChem BioAssay.
